Key:
Type in all cases: functional
NCI-H322M = assay: Growth inhibition of human NCI-H322M cells assessed as growth percentage at 10 uM incubated for 48 hrs by sulforhodamine B assay relative to control; settings: read-out: Activity
Outline: (§1)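 NCI-60 one-dose screen. Cells in RPMI 1640 with 5% FBS and 2 mM L-glutamine, seeded at 5,000–40,000 cells/well according to doubling time, and preincubated overnight at 37 °C, 5% CO2. A time-zero plate was TCA-fixed at drug addition. Compound from DMSO stock, final 10 µM, 48 h; DMSO vehicle controls. Fixation with TCA, 10% final (16% for suspension cells). SRB stain, Tris solubilization, A515. Result given as % growth versus untreated cells.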

HCC 2998 = assay: Growth inhibition of human HCC2998 cells assessed as growth percentage at 10 uM incubated for 48 hrs by sulforhodamine B assay relative to control; settings: HCC 2998, 48 h, read-out: Activity
Outline: (§2)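 NCI-60 one-dose screen: cells in RPMI 1640 with 5% FBS and 2 mM L-glutamine, plated at 5,000–40,000 cells/well and preincubated 24 h at 37 °C, 5% CO2. Compound is added from a DMSO stock to a final 10 µM and incubated 48 h. Cells are TCA-fixed and stained with sulforhodamine B, read at 515 nm. Output is % growth versus untreated control, with a time-zero plate.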

UO-31 = assay: Growth inhibition of human UO31 cells assessed as growth percentage at 10 uM incubated for 48 hrs by sulforhodamine B assay relative to control; settings: UO-31, 48 h, read-out: Activity
Outline: (§3)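 NCI-60 single-dose screen. Cells were grown in RPMI 1640 with 5% FBS and 2 mM L-glutamine and plated at 5,000–40,000 cells/well. After an overnight preincubation at 37 °C in 5% CO2, compound was added at a final 10 µM from a DMSO stock, with DMSO/PBS controls. After 48 h, cells were TCA-fixed and stained with 0.4% SRB, and absorbance was read at 515 nm. Growth is given as a percentage of untreated control.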

UACC-62 = assay: Growth inhibition of human UACC62 cells assessed as growth percentage at 10 uM incubated for 48 hrs by sulforhodamine B assay relative to control; settings: UACC-62, 48 h, read-out: Activity; outline: as §3
M14 = assay: Growth inhibition of human M14 cells assessed as growth percentage at 10 uM incubated for 48 hrs by sulforhodamine B assay relative to control; settings: M14, 48 h, read-out: Activity; outline: as §1
OVCAR-3 = assay: Growth inhibition of human OVCAR3 cells assessed as growth percentage at 10 uM incubated for 48 hrs by sulforhodamine B assay relative to control; settings: OVCAR-3, 48 h, read-out: Activity; outline: as §1
IGROV-1 = assay: Growth inhibition of human IGROV1 cells assessed as growth percentage at 10 uM incubated for 48 hrs by sulforhodamine B assay relative to control; settings: IGROV-1, 48 h, read-out: Activity; outline: as §1
PC-3 = assay: Growth inhibition of human PC3 cells assessed as growth percentage at 10 uM incubated for 48 hrs by sulforhodamine B assay relative to control; settings: PC-3, 48 h, read-out: Activity; outline: as §3
K562 = assay: Growth inhibition of human K562 cells assessed as growth percentage at 10 uM incubated for 48 hrs by sulforhodamine B assay relative to control; settings: K562, 48 h, read-out: Activity; outline: as §1
SK-MEL-28 = assay: Growth inhibition of human SK-MEL-28 cells assessed as growth percentage at 10 uM incubated for 48 hrs by sulforhodamine B assay relative to control; settings: SK-MEL-28, 48 h, read-out: Activity; outline: as §3
ACHN = assay: Growth inhibition of human ACHN cells assessed as growth percentage at 10 uM incubated for 48 hrs by sulforhodamine B assay relative to control; settings: read-out: Activity; outline: as §2
UACC-257 = assay: Growth inhibition of human UACC257 cells assessed as growth percentage at 10 uM incubated for 48 hrs by sulforhodamine B assay relative to control; settings: UACC-257, 48 h, read-out: Activity; outline: as §3
SF-295 = assay: Growth inhibition of human SF295 cells assessed as growth percentage at 10 uM incubated for 48 hrs by sulforhodamine B assay relative to control; settings: SF-295, 48 h, read-out: Activity; outline: as §3
U-251 = assay: Growth inhibition of human U251 cells assessed as growth percentage at 10 uM incubated for 48 hrs by sulforhodamine B assay relative to control; settings: U-251, 48 h, read-out: Activity; outline: as §3
NCI/ADR-RES = assay: Growth inhibition of human NCI/ADR-RES cells assessed as growth percentage at 10 uM incubated for 48 hrs by sulforhodamine B assay relative to control; settings: read-out: Activity; outline: as §1
NCI-H460 = assay: Growth inhibition of human NCI-H460 cells assessed as growth percentage at 10 uM incubated for 48 hrs by sulforhodamine B assay relative to control; settings: NCI-H460, 48 h, read-out: Activity; outline: as §1
OVCAR-4 = assay: Growth inhibition of human OVCAR4 cells assessed as growth percentage at 10 uM incubated for 48 hrs by sulforhodamine B assay relative to control; settings: OVCAR-4, 48 h, read-out: Activity; outline: as §1
CAKI-1 = assay: Growth inhibition of human Caki1 cells assessed as growth percentage at 10 uM incubated for 48 hrs by sulforhodamine B assay relative to control; settings: CAKI-1, 48 h, read-out: Activity; outline: as §2
RXF 393 = assay: Growth inhibition of human RXF393 cells assessed as growth percentage at 10 uM incubated for 48 hrs by sulforhodamine B assay relative to control; settings: RXF 393, 48 h, read-out: Activity; outline: as §3
NCI-H23 = assay: Growth inhibition of human NCI-H23 cells assessed as growth percentage at 10 uM incubated for 48 hrs by sulforhodamine B assay relative to control; settings: NCI-H23, 48 h, read-out: Activity; outline: as §1
786-0 = assay: Growth inhibition of human 786-0 cells assessed as growth percentage at 10 uM incubated for 48 hrs by sulforhodamine B assay relative to control; settings: 786-0, 48 h, read-out: Activity; outline: as §2
HL-60(TB) = assay: Growth inhibition of human HL-60(TB) cells assessed as growth percentage at 10 uM incubated for 48 hrs by sulforhodamine B assay relative to control; settings: HL-60, 48 h, read-out: Activity
Outline: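 NCI-60 single-dose screen. Cells in RPMI 1640 with 5% FBS and 2 mM L-glutamine are plated at 5,000–40,000 cells/well and preincubated overnight at 37 °C, 5% CO2. Compound is added from a DMSO stock at 10 µM final for 48 h. Cells are TCA-fixed (suspension cells 16% final) and stained with SRB. Absorbance is read at 515 nm, and percentage growth is calculated against untreated controls with a time-zero plate.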

SR = assay: Growth inhibition of human SR cells assessed as growth percentage at 10 uM incubated for 48 hrs by sulforhodamine B assay relative to control; settings: read-out: Activity; outline: as §3
SF-539 = assay: Growth inhibition of human SF539 cells assessed as growth percentage at 10 uM incubated for 48 hrs by sulforhodamine B assay relative to control; settings: SF-539, 48 h, read-out: Activity; outline: as §3

Molecule `CC1=C(C(=O)OCC(C)C)C(c2ccc3c(c2)OCO3)NC(=S)N1` (racemic) has a growth at 10 µM (NCI-H322M) of 117%, a growth at 10 µM (HCC 2998) of 112% and a growth at 10 µM (UO-31) of 89.4%. The growth at 10 µM (UACC-62) was 90.3%, the growth at 10 µM (M14) was 120% and the growth at 10 µM (OVCAR-3) was 109%. For the same molecule, the growth at 10 µM (IGROV-1) was 97.9%, the growth at 10 µM (PC-3) was 84.4% and the growth at 10 µM (K562) was 90.7%. The growth at 10 µM (SK-MEL-28) was 119%, the growth at 10 µM (ACHN) was 98.5% and the growth at 10 µM (UACC-257) was 95.6%. It also gave a growth at 10 µM (SF-295) of 104%, a growth at 10 µM (U-251) of 97.4% and a growth at 10 µM (NCI/ADR-RES) of 96.7%. For the same molecule, the growth at 10 µM (NCI-H460) was 110%, the growth at 10 µM (OVCAR-4) was 103% and the growth at 10 µM (CAKI-1) was 86.6%. The growth at 10 µM (RXF 393) was 100%, the growth at 10 µM (NCI-H23) was 99.5% and the growth at 10 µM (786-0) was 104%. For the same molecule, the growth at 10 µM (HL-60(TB)) was 101%, the growth at 10 µM (SR) was 104% and the growth at 10 µM (SF-539) was 109%.

With `COCCOC(=O)C1=C(C)NC(=S)N(C(C)=O)C1c1ccc2c(c1)OCO2` (racemic) the growth at 10 µM (NCI-H322M) was 101%, the growth at 10 µM (HCC 2998) was 113% and the growth at 10 µM (UO-31) was 82%. It also gave a growth at 10 µM (UACC-62) of 98.2%, a growth at 10 µM (M14) of 96.1% and a growth at 10 µM (OVCAR-3) of 101%. The growth at 10 µM (IGROV-1) was 106%, the growth at 10 µM (PC-3) was 97.8% and the growth at 10 µM (K562) was 94.3%. For the same molecule, the growth at 10 µM (SK-MEL-28) was 106%, the growth at 10 µM (ACHN) was 102% and the growth at 10 µM (UACC-257) was 95.3%. For the same molecule, the growth at 10 µM (SF-295) was 98.5%, the growth at 10 µM (U-251) was 94.8% and the growth at 10 µM (NCI/ADR-RES) was 99.8%. The growth at 10 µM (NCI-H460) was 104%, the growth at 10 µM (OVCAR-4) was 87.6% and the growth at 10 µM (CAKI-1) was 97.4%. For the same molecule, the growth at 10 µM (RXF 393) was 111%, the growth at 10 µM (NCI-H23) was 99.1% and the growth at 10 µM (786-0) was 108%. The growth at 10 µM (HL-60(TB)) was 97.8% and the growth at 10 µM (SF-539) was 97.6%.

`CC1=C(C(=O)OCc2ccccc2)C(c2ccc3c(c2)OCO3)n2c(nc3ccccc32)N1` (racemic) was tested, and the growth at 10 µM (NCI-H322M) was 47 to 55%, the growth at 10 µM (HCC 2998) was 50 to 56.4% and the growth at 10 µM (UO-31) was 28 to 51.1%. The growth at 10 µM (UACC-62) was 22 to 46.2%, the growth at 10 µM (M14) was 28.1 to 35% and the growth at 10 µM (IGROV-1) was 36 to 41.4%. For the same molecule, the growth at 10 µM (PC-3) was 35 to 41.1%, the growth at 10 µM (K562) was 13.8 to 25% and the growth at 10 µM (SK-MEL-28) was 52 to 61.8%. The growth at 10 µM (ACHN) was 36 to 38.4%, the growth at 10 µM (UACC-257) was 34 to 60.4% and the growth at 10 µM (SF-295) was 8 to 20.4%. For the same molecule, the growth at 10 µM (U-251) was 31 to 36.3%, the growth at 10 µM (NCI/ADR-RES) was 20 to 23.2% and the growth at 10 µM (NCI-H460) was 6.62 to 8%. The growth at 10 µM (OVCAR-4) was 54 to 73.8%, the growth at 10 µM (CAKI-1) was 24 to 34.3% and the growth at 10 µM (RXF 393) was 30 to 53.2%. For the same molecule, the growth at 10 µM (NCI-H23) was 49.3 to 56%, the growth at 10 µM (786-0) was 31 to 43.1% and the growth at 10 µM (SR) was 9.81 to 43%. It also gave a growth at 10 µM (SF-539) of 9.94 to 21%.

Work on `CC1=C(C(=O)OCc2ccccc2)C(c2ccc3c(c2)OCO3)NC(=S)N1` (racemic) yielded a growth at 10 µM (NCI-H322M) of 95.1%, a growth at 10 µM (HCC 2998) of 120% and a growth at 10 µM (UO-31) of 89.2%. The growth at 10 µM (UACC-62) was 91.2%, the growth at 10 µM (M14) was 102% and the growth at 10 µM (OVCAR-3) was 98.4%. The growth at 10 µM (IGROV-1) was 97.6%, the growth at 10 µM (PC-3) was 85.2% and the growth at 10 µM (K562) was 75.2%. The growth at 10 µM (SK-MEL-28) was 106%, the growth at 10 µM (ACHN) was 98.9% and the growth at 10 µM (UACC-257) was 96.7%. The growth at 10 µM (SF-295) was 102%, the growth at 10 µM (U-251) was 95.8% and the growth at 10 µM (NCI/ADR-RES) was 105%. The growth at 10 µM (NCI-H460) was 96.7%, the growth at 10 µM (OVCAR-4) was 84.5% and the growth at 10 µM (CAKI-1) was 81.8%. The growth at 10 µM (RXF 393) was 94.4%, the growth at 10 µM (NCI-H23) was 94.5% and the growth at 10 µM (786-0) was 105%. For the same molecule, the growth at 10 µM (HL-60(TB)) was 56.1%, the growth at 10 µM (SR) was 77.2% and the growth at 10 µM (SF-539) was 99.3%.

Reference: ChEMBL document CHEMBL4406880, “Design, synthesis, and bioactivity of dihydropyrimidine derivatives as kinesin spindle protein inhibitors” (Bioorg Med Chem, 2019)
